# Source: PubChem
# An excerpt weighted towards active compounds, which were near 2.7% of everything screened.
# S100A4 inh HTS – inhibitors of human S100A4 binding to myosin IIA peptide | P26447 | S100A4/TAMRA-MyoIIA peptide fluorescence polarization | inhibition, % at 10.7 µM | actives 0.14% (n = 360,000) | AID 652163;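 active = mean inhibition of at least 70% across replicates, with every replicate also reaching that level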
#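 Test system – S100A4 monomer (human) · Compound – single-point compound testing · Schedule – 5 min incubation before reading · Probe or stimulus – TAMRA-labelled myosin IIA heavy-chain peptide probe, 5 nM · Benchmarks – neutral control DMSO, positive control TFP · Medium – Calcium-containing HEPES buffer, pH 7.2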
# FGF22 binding – binders of recombinant human FGF22 by thermal shift; Q9HCT0; SYPRO orange fluorescence; percent of sucrose octasulfate shift, DMSO zero; activity (Tm shift, normalised), % at 9.99 µM; actives 1.5% (n = 340,000); AID 651658;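 active = mean Tm shift, scaled 0 neutral to 100 positive control, at about 1.3% or above, every replicate too, limit read from the data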
# E-selectin induc – E-selectin induction on HUVECs; P16581; HUVEC E-selectin immunofluorescence imaging; normalized: neutral wells 0, TNF-alpha wells 100; activation, % at 7.58 µM; actives 0.37% (n = 260,000); AID 686992;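 active = mean E-selectin-positive cell signal at least 10% of the positive control, reached in at least 60% of replicates, without over 20% cell loss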
# Target sequence (P16581 whole entry, looked up): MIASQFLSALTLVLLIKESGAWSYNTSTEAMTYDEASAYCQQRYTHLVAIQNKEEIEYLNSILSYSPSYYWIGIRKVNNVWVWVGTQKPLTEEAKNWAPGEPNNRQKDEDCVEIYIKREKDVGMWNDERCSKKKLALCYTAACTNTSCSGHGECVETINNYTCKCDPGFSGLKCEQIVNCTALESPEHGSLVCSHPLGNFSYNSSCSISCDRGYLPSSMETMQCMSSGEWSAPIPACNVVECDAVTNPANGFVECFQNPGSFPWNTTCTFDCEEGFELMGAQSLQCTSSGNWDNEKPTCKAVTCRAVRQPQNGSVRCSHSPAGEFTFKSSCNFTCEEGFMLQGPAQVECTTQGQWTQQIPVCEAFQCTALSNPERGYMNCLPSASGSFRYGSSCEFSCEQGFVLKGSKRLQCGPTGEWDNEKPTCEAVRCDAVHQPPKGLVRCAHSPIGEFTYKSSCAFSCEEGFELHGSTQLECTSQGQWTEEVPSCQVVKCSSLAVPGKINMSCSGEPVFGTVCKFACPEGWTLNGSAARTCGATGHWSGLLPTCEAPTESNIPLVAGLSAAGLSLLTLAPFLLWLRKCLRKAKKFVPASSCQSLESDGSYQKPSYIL
#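 assay system = HUVEC, human umbilical vein endothelial cells | input = 3,000 HUVEC seeded per well | medium = EGM-2 growth medium on 0.1% gelatin-coated wells | dosing = one compound dose added by pin transfer | signal = immunofluorescence imaging | read-out basis = % PE-positive cells | control set = TNF-alpha, DMSO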
# CFTR F508del cor – correctors of CFTR F508del function in bronchial epithelial cells; CFBE cells, YFP halide quenching; stimulated with forskolin plus potentiator P3; % fluorescence drop versus neutral controls; activity (quench increase), % at 7.58 µM; actives 0.36% (n = 350,000); AID 720511;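 active = mean added fluorescence quench of at least 8% versus neutral control, with both replicates also reaching 8%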;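 note: cells transiently co-express mutant CFTR-F508del with the halide-sensitive YFP; corrector assay measuring rescue of mutant channel to the surface after 24 h compound exposure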
# Env fusion inh – blocks HIV Env-driven cell-cell fusion | AID 651610 | HeLa-JRFL Env/CEM21 cell fusion, luciferase | inhibition, % at 12.3 µM | actives 1.1% (n = 360,000);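 active = mean replicate inhibition score of at least 50 and every replicate individually at or above 50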
# A number is an active result; n = inactive; x = no result given; [ ] = remark or other dose.
SMILES,S100A4 inh HTS,FGF22 binding,E-selectin induc,CFTR F508del cor,Env fusion inh
O=C(Cc1ccccc1)c1c[nH]c(C(=O)NCc2ccncc2)c1,n,43,x,n,n
C[C@@H]1CN([C@H](C)CO)C(=O)Cc2cc(NC(=O)C3CCCCC3)ccc2O[C@H]1CN(C)CC1CC1,n,x,n,n,n
Cc1ccc(S(=O)(=O)N2CC3(O)CN(C(=O)OC(C)C)N(C(=O)OC(C)C)CC3(OC(=O)NC3CC3)C2)cc1 (configuration not stated),n,n,n,n,n
Cc1cc(C)nc(/N=C(\N)Nc2ccc(CC(=O)OC(C)C)cc2)n1,n,n,x,n,68
COc1ccc(NC2CC(=O)N(c3cc([N+](=O)[O-])ccc3C)C2=O)cc1 (configuration not stated),n,43.2,x,n,n
COc1ccc(S(=O)(=O)N(C)C[C@H]2Oc3ccc(NC(=O)Nc4ccc(F)cc4)cc3C(=O)N([C@H](C)CO)C[C@@H]2C)cc1,n,n,n,n,x
COc1ccccc1CN1[C@H](CO)[C@H]2c3ccccc3N(C(=O)c3cccnc3)C[C@H]21,130,n,n,n,x
CC[C@@]1(C(=O)OC)N[C@H](CN(C)C(=O)c2ccccc2)[C@@H]2C(=O)N(C)C(=O)[C@@H]21,n,43,n,n,n
O=C(Nc1cccnc1)c1ccc(-c2ccc(Cl)cc2)o1,n,n,n,n,n
CCNC(=O)C(Sc1ccccc1)c1ccccc1 (configuration not stated),x,x,x,x,n
COc1ccc(NC(=O)CSc2nnc(NC(=O)c3ccccc3C(=O)O)s2)cc1,n,43,n,n,n
O=C(Nc1cccc(C(=O)NC2CCCC2)c1)c1ccccc1,n,n,x,n,n
CC(C)CC#Cc1ccc([C@@H]2[C@H](CO)N3C(=O)CN(C(=O)c4ccccn4)C[C@@H]23)cc1,107,x,n,n,x
CCC(=O)N(C)C[C@H]1Oc2cc(C#Cc3ccccc3)ccc2S(=O)(=O)N([C@H](C)CO)C[C@@H]1C,n,n,n,n,n
O=C(NCc1cccnc1)Nc1ccc(Br)cc1Cl,n,n,n,n,56
Cn1c(CC(=O)NCCO)c(Sc2ccccc2)c2ccccc21,x,x,n,x,n
O=C(C[C@H]1C[C@H]2c3cc(NC(=O)NC4CCCC4)ccc3O[C@H]2[C@@H](CO)O1)NC1CCCC1,n,n,n,n,n
O=C1C=C(N2CCOCC2)c2cccc3cccc1c23,83,n,n,n,n
CO[C@@H]1CN(C)C(=O)c2ccc(NS(=O)(=O)c3ccccc3)cc2OC[C@H](C)N(Cc2ccccn2)C[C@@H]1C,n,n,n,n,x
CCn1c(C)cc(C(=O)CN2C(=O)c3ccccc3S2(=O)=O)c1C,n,n,n,n,98.5
COc1ccc(N=Cc2c(C)[nH][nH]c2=O)cc1,n,43.2,x,n,n
O=C(Nc1nc2ccccc2[nH]1)c1ccccc1F,x,x,x,x,75
CC(=O)Nc1ccc(Nc2nc(-c3ccccc3)nc3ccccc23)cc1,n,n,x,n,n
CC1CCCCN1C(=O)COC(=O)Cc1c[nH]c2ccccc12 (configuration not stated),n,43.1,n,n,n
Cc1noc(C)c1NC(=O)Nc1ccc2c(c1)CC(=O)N([C@@H](C)CO)C[C@@H](C)[C@@H](CN(C)S(=O)(=O)c1ccccc1)O2,n,n,n,n,n
SMILES,S100A4 inh HTS,FGF22 binding,E-selectin induc,CFTR F508del cor,Env fusion inh
C[C@@H]1CN([C@H](C)CO)C(=O)Cc2cc(NC(=O)NC3CCCCC3)ccc2O[C@H]1CN(C)S(=O)(=O)c1ccccc1,n,n,n,n,x
OCC(O)C1OC(Nc2ccc(Br)cc2)C(O)C1O (configuration not stated),n,42.9,x,x,n
O=C(c1ccc2ccccc2n1)N1CCN(S(=O)(=O)c2ccc(Cl)cc2)CC1,n,n,n,n,55.5
COc1ccc(S(=O)(=O)Nc2ccc3c(c2)C(=O)N([C@H](C)CO)C[C@H](C)[C@H](CN(C)C(=O)Nc2c(C)noc2C)OCCCC[C@H](C)O3)cc1,n,1.3,n,n,n
C[C@@H]1CN([C@@H](C)CO)C(=O)Cc2cc(NC(=O)NC3CCCCC3)ccc2O[C@@H]1CN(C)S(=O)(=O)c1ccccc1,n,n,n,n,x
C[C@H](CO)N1C[C@H](C)[C@H](CN(C)C(=O)C2CCCCC2)OCCCC[C@H](C)Oc2ccc(NC(=O)c3ccccc3)cc2C1=O,n,n,n,n,n
CCN(CC)CC#CCC(C)(c1ccccc1)c1ccccc1,x,x,x,x,65
COc1ccc(Cl)cc1NC(=S)NNC(=O)c1cccnc1,n,42.9,x,n,n
COCC(=O)N1CC2(CN(C(=O)c3cccnc3)C2)c2c([nH]c3cc(OC)ccc23)[C@@H]1CO,n,n,n,n,x
C[C@H](CO)N1C[C@H](C)[C@@H](CN(C)Cc2ccc(C(=O)Nc3ccccc3N)cc2)Oc2ccc(NS(=O)(=O)c3ccccc3)cc2C1=O,n,n,n,n,n
CC(C)COC(=O)N(C)C[C@@H]1OCc2cn(nn2)CCCC(=O)N([C@H](C)CO)C[C@H]1C,n,n,n,n,x
CC(C)CCN(N=O)[C@@H](Cc1ccccc1)CN(N=O)[C@@H](Cc1ccccc1)CN(C)N=O,n,n,n,n,92.7
COc1ccccc1-c1ccc2c(c1)O[C@H](CN(C)S(=O)(=O)c1ccc(C)cc1)[C@H](C)CN([C@@H](C)CO)S2(=O)=O,n,n,n,n,43[16.7 µM]
COc1ccc(Cl)cc1NC(=O)C(OC)c1ccccc1 (configuration not stated),n,n,n,x,n
CC(C)NC(=O)Nc1ccc2c(c1)CC(=O)N([C@H](C)CO)C[C@H](C)[C@H](CN(C)S(=O)(=O)c1ccccc1)O2,n,n,n,n,65.3[16.7 µM]
CC(C)(C)c1ccc(/C=C/C(=O)c2ccc(NC3=NCCCS3)cc2)cc1,n,n,n,8.3,n
Cc1ccnc2c1ccc1cccnc12,n,n,x,9.4,n
CC1CCCC(C)N1C(=O)COC(=O)Cc1c[nH]c2ccccc12 (configuration not stated),n,n,n,n,x
COc1cc(O)c(C(CCN2CCCC2)c2ccc(N(C)C)cc2)c(OC)c1 (configuration not stated),n,n,n,n,n
COCCCn1c(=O)/c(=C\c2ccccc2OC(F)F)s/c1=C(/C#N)C(N)=O,n,n,38,n,n
Cc1ccc2c(c1)S/C(=C\c1cccc[n+]1C)N2CCO,n,n,n,n,n
